The values that follow come from ChEMBL document CHEMBL4184273, “Discovery of chromenes as inhibitors of macrophage migration inhibitory factor” (Bioorg Med Chem, 2018).

Broadly, the inhibition is the share of the control response that was lost under treatment. One may read the IC50 as the concentration needed to halve the response being measured.

Molecules are shown by their SMILES. Activity calls are given as the source filed them. The rule behind the calls is not given here.

Assay [1] addresses T1, Macrophage migration inhibitory factor (Homo sapiens) (UniProt P14174).
T1 sequence (whole entry): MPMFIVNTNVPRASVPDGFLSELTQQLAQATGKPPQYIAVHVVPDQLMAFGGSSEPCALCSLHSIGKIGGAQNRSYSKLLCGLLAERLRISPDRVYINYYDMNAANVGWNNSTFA
Nature of the assay: Inhibition of recombinant His-tagged MIF tautomerase activity (unknown origin) at 25 uM using 4-HPP as substrate relative to control. The gist of the method:
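Single-point screen at final inhibitor 25 µM in 5% DMSO (from 10 mM DMSO stocks diluted in 0.4 M boric acid pH 6.2). MIF final 340 nM; reaction started with 4-HPP (final 0.5 mM; pre-equilibrated overnight in 50 mM ammonium acetate pH 6.0). Absorbance at 306 nm followed over time. Vehicle control 5% DMSO; no-MIF negative control. Mean of at least 2 independent experiments.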

Assay [2] deals with T1, Macrophage migration inhibitory factor (Homo sapiens). The experiment in a line: Time-dependent inhibition of recombinant His-tagged MIF tautomerase activity (unknown origin) using 4-HPP as substrate. The gist of the method:
(§1)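 Time-dependence test: inhibitor (125–0 µM, 1.6-fold series in 5% DMSO) preincubated with MIF (340 nM) for 2 or 40 min before 4-HPP was added (final 0.5 mM). IC50 curves were built from the 306 nm absorbance increase in boric acid pH 6.2, and the two preincubation times were compared.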

Assay [3] has the same target. Nature of the assay: (§2) Inhibition of recombinant His-tagged MIF tautomerase activity (unknown origin) using 4-HPP as substrate pretreated for 2 mins followed by substrate addition. The gist of the method:
as §1

The target is the same in assay [4]. The experiment in a line: (§3) Inhibition of recombinant His-tagged MIF tautomerase activity (unknown origin) using 4-HPP as substrate pretreated for 40 mins followed by substrate addition. In a few lines: as §1
Assay [5] deals with T2, Macrophage migration inhibitory factor (Homo sapiens, UniProt P14174).
T2 sequence (P14174 whole entry): T1 sequence (whole entry)
The experiment in a line: Inhibition of recombinant His-tagged MIF tautomerase activity (unknown origin) using 4-HPP as substrate.

Assay [6] concerns the target T2, Macrophage migration inhibitory factor. The assay is described as §2. In a few lines:
as §1

For assay [7] the target is unchanged. The assay is described as §3. In a few lines: as §1
Assay [8] deals with T1, Macrophage migration inhibitory factor (Homo sapiens). Nature of the assay: Reversible inhibition of recombinant His-tagged MIF tautomerase activity (unknown origin) assessed as recovery of enzyme activity at 125 uM using 4-HPP as substrate by substrate dilution method. The gist of the method: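 Jump-dilution: MIF (34 µM) was mixed with inhibitor (125 µM, 5% DMSO), then diluted 100-fold into 4-HPP (0.5 mM) in boric acid. Absorbance at 306 nm was plotted against time to follow activity recovery. The control was treated the same way with 5% DMSO and no inhibitor.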

Take `Cc1ccc2c(c1)C1CC(=O)N(Cc3ccc(N)cc3)C(=O)C1=C(N)O2` (stereo not given): the inhibition in assay [1] is 10%.

On to `Cc1ccc2c(c1)OC(N)=C1C(=O)N(CCc3ccc(Cl)cc3Cl)C(=O)CC12` (stereo not given), for which the inhibition in assay [1] amounted to 20%.

For `Cc1ccc2c(c1)OC(N)=C1C(=O)N(CCc3ccc(Cl)cc3)C(=O)CC12` (stereo not given), the inhibition in assay [1] was determined as 5%.

Consider `NC1=C2C(=O)N(CCc3ccc(Cl)cc3)C(=O)CC2c2ccccc2O1` (stereo not given), for which the inhibition in assay [1] was determined as 15%.

As for `Cc1ccc2c(c1)C1CC(=O)N(CCc3ccc(Cl)cc3Cl)C(=O)C1=C(N)O2` (stereo not given), the inhibition in assay [1] was found to be 20%.

As for `NC1=C2C(=O)N(Cc3ccco3)C(=O)CC2c2ccccc2O1` (stereo not given), the inhibition in assay [1] came out at 0%.

Take `COc1ccc2c(c1)OC(N)=C1C(=O)N(CCCN3CCOCC3)C(=O)CC12` (stereo not given): the inhibition in assay [1] is 0%.

For the compound `NC1=C2C(=O)N(Cc3ccc(N)cc3)C(=O)CC2c2ccc(OCc3ccc(Cl)cc3)cc2O1` (stereo not given), the inhibition in assay [1] came out at 45%.

For `CCN(CC)CCCN1C(=O)CC2C(=C(N)Oc3ccc(C)cc32)C1=O` (stereo not given), the inhibition in assay [1] was found to be 0%.

As for `Cc1ccc2c(c1)OC(N)=C1C(=O)N(CCc3c[nH]c4ccccc34)C(=O)CC12` (stereo not given), in assay [2], the TDI entry was “inactive”. Further, the inhibition result in assay [3] and in assay [4] was “Active” in each case. Also, the inhibition in assay [1] amounted to 55%. Further, in assay [5], the half-inhibitory concentration (IC50) came out at 6.2 µM.

Consider `CCOc1ccc2c(c1)OC(N)=C1C(=O)N(Cc3ccncc3)C(=O)CC12` (stereo not given), for which, in assay [1], the inhibition came out at 0%.

As for `COc1ccc2c(c1)OC(N)=C1C(=O)N(CCO)C(=O)CC12` (stereo not given), the inhibition in assay [1] was found to be 0%.

On to `CCOc1ccc2c(c1)OC(N)=C1C(=O)N(Cc3cccnc3)C(=O)CC12` (stereo not given), for which the inhibition in assay [1] came to 10%.

For `COc1ccc2c(c1)OC(N)=C1C(=O)N(CCc3cccs3)C(=O)CC12` (stereo not given), the inhibition in assay [1] amounted to 15%.

In the case of `Cc1ccc2c(c1)OC(N)=C1C(=O)N(Cc3ccc(N)cc3)C(=O)CC12` (stereo not given), the inhibition in assay [1] is 0%.

For the compound `CCOc1ccc2c(c1)OC(N)=C1C(=O)N(CCc3ccc(Cl)cc3Cl)C(=O)CC12` (stereo not given), in assay [1], the inhibition was 30%.

With `C#CCN1C(=O)CC2C(=C(N)Oc3cc(C)ccc32)C1=O` (stereo not given), the inhibition in assay [1] turned out to be 0%.

Regarding `Cc1ccc2c(c1)OC(N)=C1C(=O)N(Cc3ccncc3)C(=O)CC12` (stereo not given), the inhibition in assay [1] worked out at 0%.

As to `CCOc1ccc2c(c1)OC(N)=C1C(=O)N(Cc3ccc(N)cc3)C(=O)CC12` (stereo not given), the inhibition in assay [1] was 0%.

Turning to `COCCN1C(=O)CC2C(=C(N)Oc3cc(C)ccc32)C1=O` (stereo not given), the inhibition in assay [1] was found to be 0%.

Consider `CCCCCCCCCCCCN1C(=O)CC2C(=C(N)Oc3ccc(C)cc32)C1=O` (stereo not given), for which the inhibition in assay [1] came out at 50%.

For `COc1ccc2c(c1)OC(N)=C1C(=O)N(Cc3cccnc3)C(=O)CC12` (stereo not given), in assay [1], the inhibition came to 0%.

With `Cc1ccc2c(c1)OC(N)=C1C(=O)N(Cc3cccc4ccccc34)C(=O)CC12` (stereo not given), the inhibition in assay [1] turned out to be 35%.

As to `COc1ccc2c(c1)OC(N)=C1C(=O)N(CC(C)C)C(=O)CC12` (stereo not given), the inhibition in assay [1] was 15%.

Take `COc1ccc2c(c1)OC(N)=C1C(=O)N(CCCN(C)C)C(=O)CC12` (stereo not given): the inhibition in assay [1] worked out at 0%.

As for `COc1ccc2c(c1)OC(N)=C1C(=O)N(Cc3ccc(N)cc3)C(=O)CC12` (stereo not given), the inhibition in assay [1] came to 0%.

As to `Cc1ccc2c(c1)C1CC(=O)N(CC(C)C)C(=O)C1=C(N)O2` (stereo not given), in assay [1], the inhibition came out at 0%.

For `Cc1ccc2c(c1)C1CC(=O)N(Cc3cccnc3)C(=O)C1=C(N)O2` (stereo not given), in assay [1], the inhibition worked out at 0%.

Consider `CC(C)CN1C(=O)CC2C(=C(N)Oc3cc(OCc4ccc(Cl)cc4)ccc32)C1=O` (stereo not given), for which the inhibition in assay [1] was found to be 40%.

With `Cc1ccc2c(c1)C1CC(=O)N(CCO)C(=O)C1=C(N)O2` (stereo not given), the inhibition in assay [1] was found to be 0%.

In the case of `NC1=C2C(=O)N(Cc3ccncc3)C(=O)CC2c2ccc(OCc3ccc(Cl)cc3)cc2O1` (stereo not given), the inhibition in assay [1] was determined as 15%.

Take `CCOc1ccc2c(c1)OC(N)=C1C(=O)N(Cc3cccc4ccccc34)C(=O)CC12` (stereo not given): in assay [1], the inhibition stood at 50%.

With `COCCCN1C(=O)CC2C(=C(N)Oc3cc(OC)ccc32)C1=O` (stereo not given), the inhibition in assay [1] turned out to be 0%.

For `NC1=C2C(=O)N(CCc3ccc(Cl)cc3)C(=O)CC2c2ccc(OCc3ccc(Cl)cc3)cc2O1` (stereo not given), the inhibition in assay [1] was determined as 80%. The IC50 in assay [5] came to 13 µM.

On to `NC1=C2C(=O)N(Cc3ccc(N)cc3)C(=O)CC2c2ccccc2O1` (stereo not given), for which, in assay [1], the inhibition came to 0%.

For `Cc1ccc2c(c1)C1CC(=O)N(CCc3cccs3)C(=O)C1=C(N)O2` (stereo not given), the inhibition in assay [1] came out at 10%.

As for `COc1ccc2c(c1)OC(N)=C1C(=O)N(Cc3ccco3)C(=O)CC12` (stereo not given), the inhibition in assay [1] was determined as 0%.

In the case of `C#CCN1C(=O)CC2C(=C(N)Oc3cc(OC)ccc32)C1=O` (stereo not given), in assay [1], the inhibition came out at 0%.

With `Cc1ccc2c(c1)C1CC(=O)N(Cc3ccncc3)C(=O)C1=C(N)O2` (stereo not given), the inhibition in assay [1] was found to be 0%.

As for `Cc1ccc2c(c1)OC(N)=C1C(=O)N(CCCN(C)C)C(=O)CC12` (stereo not given), the inhibition in assay [1] is 0%.

Take `COc1ccc2c(c1)OC(N)=C1C(=O)N(Cc3ccncc3)C(=O)CC12` (stereo not given): the inhibition in assay [1] came to 0%.

Take `NC1=C2C(=O)N(CCO)C(=O)CC2c2ccccc2O1` (stereo not given): the inhibition in assay [1] was 0%.

In the case of `CCOCCN1C(=O)CC2C(=C(N)Oc3cc(OCC)ccc32)C1=O` (stereo not given), the inhibition in assay [1] came to 0%.

In the case of `NC1=C2C(=O)N(CCc3c[nH]c4ccccc34)C(=O)CC2c2ccc(OCc3ccc(Cl)cc3)cc2O1` (stereo not given), in assay [1], the inhibition amounted to 70%. Besides, the IC50 in assay [5] turned out to be 8 µM.

In the case of `CCCCCCCCCCCCN1C(=O)CC2C(=C(N)Oc3cc(OCC)ccc32)C1=O` (stereo not given), in assay [1], the inhibition was 60%. For the same compound, in assay [5], the IC50 came to 21 µM.

Turning to `Cc1ccc2c(c1)C1CC(=O)N(CCc3c[nH]c4ccccc34)C(=O)C1=C(N)O2` (stereo not given), in assay [1], the inhibition came out at 25%.

For the compound `Cc1ccc2c(c1)C1CC(=O)N(Cc3ccco3)C(=O)C1=C(N)O2` (stereo not given), in assay [1], the inhibition was 15%.

For the compound `Cc1ccc2c(c1)C1CC(=O)N(CCN3CCOCC3)C(=O)C1=C(N)O2` (stereo not given), in assay [1], the inhibition turned out to be 0%.

Take `NC1=C2C(=O)N(CCc3c[nH]c4ccccc34)C(=O)CC2c2ccccc2O1` (stereo not given): in assay [1], the inhibition worked out at 15%.

For `CCOCCN1C(=O)CC2C(=C(N)Oc3cc(OCc4ccc(Cl)cc4)ccc32)C1=O` (stereo not given), in assay [1], the inhibition amounted to 10%.

Take `CCCCCCCCCCCCN1C(=O)CC2C(=C(N)Oc3cc(OCc4ccc(Cl)cc4)ccc32)C1=O` (stereo not given): the inhibition in assay [1] was found to be 80%. For the same compound, in assay [5], the IC50 was 7.1 µM.

`C=CCN1C(=O)CC2C(=C(N)Oc3cc(OCc4ccc(Cl)cc4)ccc32)C1=O` (stereo not given): the inhibition in assay [1] amounted to 10%.

With `CCOc1ccc2c(c1)OC(N)=C1C(=O)N(CCCN3CCOCC3)C(=O)CC12` (stereo not given), in assay [1], the inhibition was determined as 0%.

For `CCCCCCCCCCCCN1C(=O)CC2C(=C(N)Oc3ccccc32)C1=O` (stereo not given), the TDI entry in assay [2] is “inactive”. The IC50 in assay [6] was determined as 13.5 µM; in assay [7] it was 13.8 µM; in assay [5], 18 µM. For the same compound, the inhibition entry in assay [8] is “Active”. In assay [1], the inhibition is 60%.

`CCOc1ccc2c(c1)OC(N)=C1C(=O)N(CCc3c[nH]c4ccccc34)C(=O)CC12` (stereo not given): the inhibition in assay [1] worked out at 10%.

`COc1ccc2c(c1)OC(N)=C1C(=O)N(Cc3cccc4ccccc34)C(=O)CC12` (stereo not given): in assay [1], the inhibition amounted to 25%.

As for `CCOc1ccc2c(c1)OC(N)=C1C(=O)N(CC(C)C)C(=O)CC12` (stereo not given), the inhibition in assay [1] worked out at 10%.
